Legend:
[1] = Antiplatelet activity against ADP-induced human platelet in platelet rich plasma assessed as inhibition of platelet aggregation preincubated for 2 mins followed by ADP stimulation and measured for 5 mins by aggregometry; type: functional, cell-based
Summary of the method: (§1)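 Human whole blood anticoagulated with 3.8% sodium citrate (1:9 v/v); PRP by centrifugation at 300 rpm for 20 min at room temperature, PPP at 900 rpm for 10 min. Compound in DMSO (final under 0.5%) added to PRP, 2 min at 37 °C, then ADP 10 μM. Aggregometer stirred at 900 rpm, 37 °C, calibrated with PRP and PPP, read 5 min (Born). Inhibition from maximal trace height versus DMSO vehicle.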

[2] = Antiplatelet activity against ADP-induced human platelet in platelet rich plasma assessed as inhibition of platelet aggregation at 10 uM preincubated for 2 mins followed by ADP stimulation and measured for 5 mins by aggregometry relative to control; type: functional; conditions: 7 min; summary of the method: as §1
[3] = Antiplatelet activity against ADP-induced human platelet in platelet rich plasma assessed as inhibition of platelet aggregation at 3 uM preincubated for 2 mins followed by ADP stimulation and measured for 5 mins by aggregometry relative to control; type: functional; conditions: 7 min; summary of the method: as §1
[4] = Stability in mouse liver microsomes measured after 2 hrs; type: ADME, Microsome; conditions: read-out: Stability
[5] = target: P2Y purinoceptor 12 (Homo sapiens, UniProt Q9H244); assay: Inhibition of P2Y12 receptor in human platelet assessed as reduction in ADP-induced VASP phosphorylation by flow cytometry; type: functional, cell-based
[6] = Toxicity in mouse assessed as death at 1500 mg/kg, po administered via gavage measured for 14 days; type: organism-based; conditions: in vivo, 336 h, time 14 day
Summary of the method: (§2)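 Single-dose oral gavage study run under GLP. Forty mice (20 male, 20 female) were randomly split into a treated group and a vehicle group of 20 each (10 male, 10 female). The vehicle group got aqueous sodium carboxymethyl cellulose.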

[7] = Stability in mouse liver microsomes measured after 1 hr; type: ADME, Microsome; conditions: read-out: Stability
[8] = Toxicity in mouse assessed as blood loss at 5 mg/kg, po administered via gavage measured after 1 hr by bleeding tail test (reference value: 34.92 uL); type: organism-based; conditions: in vivo
[9] = Toxicity in mouse assessed as bleeding time at 5 mg/kg, po administered via gavage measured after 1 hr by bleeding tail test (reference value: 5.2 mins); type: organism-based; conditions: in vivo
[10] = system: Mus musculus; assay: Antiplatelet activity against ADP-induced platelet aggregation in mouse assessed as inhibition of platelet aggregation at 5 mg/kg, po measured after 1 hr by turbidimetric method relative to control; type: functional
Summary of the method: (§3)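 Male mice of about 20 g received compound iv (2.5 mg/kg) or orally (5 mg/kg). After 1 h, blood was drawn from the abdominal aorta into 3.8% citrate. PRP was obtained at 1000 rpm for 7 min, adjusted with PPP to about 2 × 10^6 platelets/mL and incubated 10 min at 37 °C. ADP final 5 μM; turbidimetric aggregation read, PRP as zero and PPP as 100%.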

[11] = Stability of compound in fasted-state simulated gastric fluid incubated for 1 day; type: ADME; conditions: read-out: Stability
[12] = Stability of compound in fasted-state simulated intestinal fluid incubated for 1 day; type: ADME; conditions: read-out: Stability
[13] = system: Mus musculus; assay: Antiplatelet activity against ADP-induced platelet aggregation in mouse assessed as inhibition of platelet aggregation at 2.5 mg/kg, iv measured after 1 hr by turbidimetric method relative to control; type: functional; summary of the method: as §3
[14] = system: Platelet; assay: Potency index, ratio of ticagrelor IC50 to test compound IC50 for antiplatelet activity against ADP-induced human platelet in platelet rich plasma assessed as inhibition of platelet aggregation; type: functional
[15] = Stability of compound in PBS buffer incubated for 1 week at 37 degC; type: physicochemical; conditions: time 1 weeks, read-out: Stability
[16] = Toxicity in mouse assessed as change in body weight at 1500 mg/kg, po administered via gavage measured for 14 days; type: organism-based; conditions: in vivo, 336 h, time 14 day; summary of the method: as §2

P2Y purinoceptor 12, sequence (Q9H244 whole entry): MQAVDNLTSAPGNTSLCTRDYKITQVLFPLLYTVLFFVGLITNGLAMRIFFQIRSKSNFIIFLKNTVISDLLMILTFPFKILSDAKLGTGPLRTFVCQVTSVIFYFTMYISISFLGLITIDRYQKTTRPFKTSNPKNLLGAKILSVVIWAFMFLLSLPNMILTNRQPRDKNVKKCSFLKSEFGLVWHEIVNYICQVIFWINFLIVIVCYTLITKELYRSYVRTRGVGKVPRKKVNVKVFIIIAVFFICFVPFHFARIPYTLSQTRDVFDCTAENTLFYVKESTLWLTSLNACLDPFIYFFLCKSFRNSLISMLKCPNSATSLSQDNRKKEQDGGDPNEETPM

For `CCCSc1nc(NC2CC2)c2nnn([C@@H]3C[C@H](O)[C@@H](O)[C@H]3O)c2n1`, the IC50 [1] was 820 nM and the inhibition at 10 µM [2] was 86.3%.
`CCCSc1nc(NCC(C)C)c2nnn([C@@H]3C[C@H](OCCO)[C@@H](O)[C@H]3O)c2n1` showed an inhibition at 10 µM [2] of 7.8%.
With `CCCSc1nc(N/N=C/c2ccc([N+](=O)[O-])cc2)c2nnn([C@@H]3C[C@H](OCCO)[C@@H](O)[C@H]3O)c2n1` the inhibition at 3 µM [3] was 70.9% and the inhibition at 10 µM [2] was 90.9%.
`CCCSc1nc(N/N=C/c2ccccc2O)c2nnn([C@@H]3C[C@H](O)[C@@H](O)[C@H]3O)c2n1` gave an inhibition at 3 µM [3] of 83.6%, an IC50 [1] of 670 nM and an inhibition at 10 µM [2] of 92.1%.
`CCCSc1nc(NC2CCCCC2)c2nnn([C@@H]3C[C@H](OCCO)[C@@H](O)[C@H]3O)c2n1` gave an inhibition at 10 µM [2] of 5.3%.
With `CCCSc1nc(N/N=C/c2cccs2)c2nnn([C@@H]3C[C@H](O)[C@@H](O)[C@H]3O)c2n1` the inhibition at 3 µM [3] was 80.5%, the IC50 [1] was 400 nM and the inhibition at 10 µM [2] was 95.4%.
In the case of `CCCSc1nc(NCCc2ccc(O)cc2)c2nnn([C@@H]3C[C@H](O)[C@@H](O)[C@H]3O)c2n1`, the inhibition at 10 µM [2] is reported as 76.8%.
Molecule `CCCSc1nc(N/N=C/c2ccccc2OC)c2nnn([C@@H]3C[C@H](O)[C@@H](O)[C@H]3O)c2n1` has an inhibition at 3 µM [3] of 11.7% and an inhibition at 10 µM [2] of 48.7%.
`CCCSc1nc(NCCCO)c2nnn([C@@H]3C[C@H](OCCO)[C@@H](O)[C@H]3O)c2n1` gave an inhibition at 10 µM [2] of 13.9%.
For `CCCSc1nc(N/N=C/c2ccccn2)c2nnn([C@@H]3C[C@H](O)[C@@H](O)[C@H]3O)c2n1`, the inhibition at 3 µM [3] was 36.4% and the inhibition at 10 µM [2] was 71.7%.
`CCCSc1nc(NCCCO)c2nnn([C@@H]3C[C@H](O)[C@@H](O)[C@H]3O)c2n1` gave an IC50 [1] of 1780 nM and an inhibition at 10 µM [2] of 70.3%.
`CCCSc1nc(NCC)c2nnn([C@@H]3C[C@H](OCCO)[C@@H](O)[C@H]3O)c2n1` gave an IC50 [1] of 4890 nM and an inhibition at 10 µM [2] of 21.4%.
`CCCSc1nc(NCCc2ccccc2)c2nnn([C@@H]3C[C@H](O)[C@@H](O)[C@H]3O)c2n1` gave an inhibition at 10 µM [2] of 33.4%.
With `CCCSc1nc(NC2CC2)c2nnn([C@@H]3C[C@H](OCCO)[C@@H](O)[C@H]3O)c2n1` the inhibition at 10 µM [2] was 14.8%.
In the case of `CCCSc1nc(N/N=C/c2ccc(Cl)cc2)c2nnn([C@@H]3C[C@H](OCCO)[C@@H](O)[C@H]3O)c2n1`, the inhibition at 3 µM [3] is reported as 9.1% and the inhibition at 10 µM [2] is reported as 69.1%.
With `CCCNc1nc(SCCC)nc2c1nnn2[C@@H]1C[C@H](O)[C@@H](O)[C@H]1O` the inhibition at 10 µM [2] was 68.6%.
With `CCCSc1nc(N/N=C/c2ccccc2Cl)c2nnn([C@@H]3C[C@H](O)[C@@H](O)[C@H]3O)c2n1` the inhibition at 3 µM [3] was 51.6% and the inhibition at 10 µM [2] was 83.2%.
For `CCCSc1nc(N/N=C/c2ccc(O)cc2O)c2nnn([C@@H]3C[C@H](O)[C@@H](O)[C@H]3O)c2n1`, the inhibition at 3 µM [3] was 63.4% and the inhibition at 10 µM [2] was 98.3%.
With `CCCSc1nc(NCCO)c2nnn([C@@H]3C[C@H](OCCO)[C@@H](O)[C@H]3O)c2n1` the inhibition at 10 µM [2] was 15.2%.
In the case of `CCCSc1nc(N/N=C/c2ccc(Cl)cc2Cl)c2nnn([C@@H]3C[C@H](O)[C@@H](O)[C@H]3O)c2n1`, the inhibition at 10 µM [2] is reported as 50.1%.
In the case of `CCCSc1nc(N/N=C/c2ccc(O)cc2)c2nnn([C@@H]3C[C@H](O)[C@@H](O)[C@H]3O)c2n1`, the inhibition at 3 µM [3] is reported as 86.3%, the IC50 [1] is reported as 780 nM and the inhibition at 10 µM [2] is reported as 100%.
With `CCCSc1nc(N/N=C/c2cccc(O)c2)c2nnn([C@@H]3C[C@H](O)[C@@H](O)[C@H]3O)c2n1` the remaining at 2 h [4] was 73.7%, the IC50 [5] was 46 nM and the Activity [6] was “Non-Toxic”. For the same molecule, the inhibition at 3 µM [3] was 93.4%, the IC50 [1] was 200 nM and the inhibition at 10 µM [2] was 100%. For the same molecule, the remaining at 1 h [7] was 81.2%, the Activity [8] was 44.5 µL and the Time [9] was 10.4 min. The inhibition in vivo at 5 mg/kg [10] was 73.3%, the remaining at 24 h [11] was 96.7% and the remaining at 24 h [12] was 97.4%. The inhibition in vivo at 2.5 mg/kg [13] was 62.2%, the “Ratio IC50” value [14] was 4 and the remaining at 168 h [15] was 98.3%. For the same molecule, the Activity [16] was “Non-Toxic”.
With `CCCSc1nc(N/N=C/c2ccc(Cl)cc2)c2nnn([C@@H]3C[C@H](O)[C@@H](O)[C@H]3O)c2n1` the inhibition at 3 µM [3] was 7% and the inhibition at 10 µM [2] was 53.7%.
In the case of `CCCCNc1nc(SCCC)nc2c1nnn2[C@@H]1C[C@H](OCCO)[C@@H](O)[C@H]1O`, the IC50 [1] is reported as 3160 nM and the inhibition at 10 µM [2] is reported as 40.8%.
For `CCCSc1nc(NC2CCCC2)c2nnn([C@@H]3C[C@H](OCCO)[C@@H](O)[C@H]3O)c2n1`, the inhibition at 10 µM [2] was 8.1%.
In the case of `CCCCNc1nc(SCCC)nc2c1nnn2[C@@H]1C[C@H](O)[C@@H](O)[C@H]1O`, the inhibition at 10 µM [2] is reported as 85.4%.
For `CCCSc1nc(N/N=C/c2cccc([N+](=O)[O-])c2)c2nnn([C@@H]3C[C@H](O)[C@@H](O)[C@H]3O)c2n1`, the inhibition at 3 µM [3] was 76.3%, the IC50 [1] was 660 nM and the inhibition at 10 µM [2] was 88.6%.
`CCCSc1nc(N/N=C/c2ccccc2)c2nnn([C@@H]3C[C@H](O)[C@@H](O)[C@H]3O)c2n1` gave an inhibition at 3 µM [3] of 81.6%, an IC50 [1] of 450 nM and an inhibition at 10 µM [2] of 100%. For the same molecule, the “Ratio IC50” value [14] was 2.
`CCCSc1nc(N/N=C/c2ccc([N+](=O)[O-])cc2)c2nnn([C@@H]3C[C@H](O)[C@@H](O)[C@H]3O)c2n1` showed an inhibition at 3 µM [3] of 5% and an inhibition at 10 µM [2] of 62.7%.
For `CCCNc1nc(SCCC)nc2c1nnn2[C@@H]1C[C@H](OCCO)[C@@H](O)[C@H]1O`, the inhibition at 10 µM [2] was 13.6%.
With `CCCSc1nc(N/N=C/c2ccc(F)c(F)c2)c2nnn([C@@H]3C[C@H](O)[C@@H](O)[C@H]3O)c2n1` the inhibition at 3 µM [3] was 62.7% and the inhibition at 10 µM [2] was 96.5%.
In the case of `CCCSc1nc(N/N=C/c2ccc(F)c(F)c2)c2nnn([C@@H]3C[C@H](OCCO)[C@@H](O)[C@H]3O)c2n1`, the inhibition at 3 µM [3] is reported as 46.3% and the inhibition at 10 µM [2] is reported as 85.4%.
For `CCCSc1nc(N/N=C/c2cccc(O)c2)c2nnn([C@@H]3C[C@H](OCCO)[C@@H](O)[C@H]3O)c2n1`, the inhibition at 3 µM [3] was 85.4%, the IC50 [1] was 580 nM and the inhibition at 10 µM [2] was 100%.
For `CCCSc1nc(N/N=C/c2ccc(OC)c(OC)c2)c2nnn([C@@H]3C[C@H](O)[C@@H](O)[C@H]3O)c2n1`, the inhibition at 3 µM [3] was 33.4% and the inhibition at 10 µM [2] was 78.3%.
For `CCCSc1nc(NCCO)c2nnn([C@@H]3C[C@H](O)[C@@H](O)[C@H]3O)c2n1`, the inhibition at 10 µM [2] was 69.4%.
Work on `CCCSc1nc(NCCc2cccc(F)c2)c2nnn([C@@H]3C[C@H](O)[C@@H](O)[C@H]3O)c2n1` yielded an inhibition at 10 µM [2] of 68.3%.
`CCCSc1nc(N/N=C/c2cccc([N+](=O)[O-])c2)c2nnn([C@@H]3C[C@H](OCCO)[C@@H](O)[C@H]3O)c2n1` showed an inhibition at 3 µM [3] of 77.3% and an inhibition at 10 µM [2] of 95.5%.
`CCCSc1nc(NCCCc2ccccc2)c2nnn([C@@H]3C[C@H](O)[C@@H](O)[C@H]3O)c2n1` gave an inhibition at 10 µM [2] of 29.3%.
`CCCSc1nc(N[C@@H]2C[C@H]2c2ccc(F)c(F)c2)c2nnn([C@@H]3C[C@H](OCCO)[C@@H](O)[C@H]3O)c2n1` [TICAGRELOR] gave an IC50 [5] of 39 nM, an inhibition at 3 µM [3] of 78.6% and an IC50 [1] of 740 nM. For the same molecule, the inhibition at 10 µM [2] was 92.7%, the Activity [8] was 73.25 µL and the Time [9] was greater than 20 min. For the same molecule, the inhibition in vivo at 5 mg/kg [10] was 69.4% and the inhibition in vivo at 2.5 mg/kg [13] was 52.2%.
Molecule `CCCSc1nc(N/N=C/c2ccc(OC)cc2)c2nnn([C@@H]3C[C@H](O)[C@@H](O)[C@H]3O)c2n1` has an inhibition at 3 µM [3] of 71.4%, an IC50 [1] of 1300 nM and an inhibition at 10 µM [2] of 81.5%.
